Source: ChEMBL document CHEMBL4364339, “Systematically Mitigating the p38α Activity of Triazole-based BET Inhibitors” (ACS Med Chem Lett, 2019)
Activity calls are given as the source filed them. The calls are words filed in the database; no cut-off is given here.

Legend:
MM1.S = experiment: Antiproliferative activity against human MM1S cells assessed as reduction in cell viability after 69 hrs by Alamar blue assay; assay type: functional, cell-based
Method in brief: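 MM.1S cell viability, read as EC50 from a nonlinear curve fit; mean ± SEM of three biological replicates, each run in three technical replicates.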

[1] = target: SWI/SNF-related matrix-associated actin-dependent regulator of chromatin subfamily A member 2 (Homo sapiens, UniProt P51531); experiment: Binding affinity to human partial length SMARCA2 (S1377 to Q1486 residues) expressed in bacterial expression system by BROMOscan assay
SWI/SNF-related matrix-associated actin-dependent regulator of chromatin subfamily A member 2, sequence (P51531 whole entry, the tested form may be a part): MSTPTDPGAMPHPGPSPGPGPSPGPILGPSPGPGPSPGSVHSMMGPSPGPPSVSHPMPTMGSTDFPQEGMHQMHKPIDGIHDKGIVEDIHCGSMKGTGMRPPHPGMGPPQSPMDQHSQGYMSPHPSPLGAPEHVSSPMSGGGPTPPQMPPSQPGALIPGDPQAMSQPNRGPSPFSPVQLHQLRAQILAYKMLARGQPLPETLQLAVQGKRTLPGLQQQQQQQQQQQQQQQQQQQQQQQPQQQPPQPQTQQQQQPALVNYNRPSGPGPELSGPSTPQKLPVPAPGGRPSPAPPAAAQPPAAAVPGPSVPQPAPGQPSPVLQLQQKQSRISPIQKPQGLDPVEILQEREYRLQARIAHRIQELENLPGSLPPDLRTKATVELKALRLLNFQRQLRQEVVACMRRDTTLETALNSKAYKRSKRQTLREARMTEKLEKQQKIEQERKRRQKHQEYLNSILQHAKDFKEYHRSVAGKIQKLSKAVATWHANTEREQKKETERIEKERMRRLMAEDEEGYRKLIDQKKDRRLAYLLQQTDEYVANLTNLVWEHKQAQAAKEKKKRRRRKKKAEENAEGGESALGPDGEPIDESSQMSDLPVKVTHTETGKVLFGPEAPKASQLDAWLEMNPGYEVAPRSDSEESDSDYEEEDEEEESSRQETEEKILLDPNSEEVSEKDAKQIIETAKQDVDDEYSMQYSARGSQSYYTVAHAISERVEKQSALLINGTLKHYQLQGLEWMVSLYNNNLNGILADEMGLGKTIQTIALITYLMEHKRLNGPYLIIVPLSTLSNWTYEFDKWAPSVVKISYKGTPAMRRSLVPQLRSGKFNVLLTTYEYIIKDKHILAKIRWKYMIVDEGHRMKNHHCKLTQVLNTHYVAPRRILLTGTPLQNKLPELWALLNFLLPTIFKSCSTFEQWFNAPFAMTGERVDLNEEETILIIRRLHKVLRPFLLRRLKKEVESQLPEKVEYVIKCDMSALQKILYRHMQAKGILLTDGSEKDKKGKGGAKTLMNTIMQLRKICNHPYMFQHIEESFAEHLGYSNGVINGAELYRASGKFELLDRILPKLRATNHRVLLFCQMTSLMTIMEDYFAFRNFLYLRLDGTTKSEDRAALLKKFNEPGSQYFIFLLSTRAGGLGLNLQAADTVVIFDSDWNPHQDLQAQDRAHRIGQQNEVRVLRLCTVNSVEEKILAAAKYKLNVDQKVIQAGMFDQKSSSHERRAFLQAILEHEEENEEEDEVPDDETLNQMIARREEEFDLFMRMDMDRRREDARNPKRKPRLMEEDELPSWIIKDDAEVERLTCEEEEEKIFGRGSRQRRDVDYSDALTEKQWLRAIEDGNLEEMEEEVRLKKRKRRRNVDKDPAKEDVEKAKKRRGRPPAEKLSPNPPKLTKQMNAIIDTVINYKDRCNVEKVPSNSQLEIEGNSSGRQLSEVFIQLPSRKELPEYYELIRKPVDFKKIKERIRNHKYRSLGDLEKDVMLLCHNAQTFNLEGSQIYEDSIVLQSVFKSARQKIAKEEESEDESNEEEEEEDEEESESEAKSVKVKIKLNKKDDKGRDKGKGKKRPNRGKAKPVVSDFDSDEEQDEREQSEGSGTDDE
Method in brief: (§1)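 Dissociation constants from BROMOscan competition binding; mean and standard error of two independent trials.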

[2] = target: T1, Bromodomain-containing protein 4 (Homo sapiens, UniProt O60885); experiment: Binding affinity to human partial length BRD4 bromodomain 2 long isoform (K333 to E460 residues) expressed in bacterial expression system by BROMOscan assay; method in brief: as §1
[3] = target: T1, Bromodomain-containing protein 4; experiment: Binding affinity to human partial length BRD4 bromodomain 1 long isoform (N44 to E168 residues) expressed in bacterial expression system by BROMOscan assay; method in brief: as §1
CREB-binding protein = CREB-binding protein (Homo sapiens, UniProt Q92793); experiment: Binding affinity to human partial length CREBBP (R1081 to G1197 residues) expressed in bacterial expression system by BROMOscan assay; method in brief: as §1
CREB-binding protein, sequence (Q92793 whole entry, the tested form may be a part): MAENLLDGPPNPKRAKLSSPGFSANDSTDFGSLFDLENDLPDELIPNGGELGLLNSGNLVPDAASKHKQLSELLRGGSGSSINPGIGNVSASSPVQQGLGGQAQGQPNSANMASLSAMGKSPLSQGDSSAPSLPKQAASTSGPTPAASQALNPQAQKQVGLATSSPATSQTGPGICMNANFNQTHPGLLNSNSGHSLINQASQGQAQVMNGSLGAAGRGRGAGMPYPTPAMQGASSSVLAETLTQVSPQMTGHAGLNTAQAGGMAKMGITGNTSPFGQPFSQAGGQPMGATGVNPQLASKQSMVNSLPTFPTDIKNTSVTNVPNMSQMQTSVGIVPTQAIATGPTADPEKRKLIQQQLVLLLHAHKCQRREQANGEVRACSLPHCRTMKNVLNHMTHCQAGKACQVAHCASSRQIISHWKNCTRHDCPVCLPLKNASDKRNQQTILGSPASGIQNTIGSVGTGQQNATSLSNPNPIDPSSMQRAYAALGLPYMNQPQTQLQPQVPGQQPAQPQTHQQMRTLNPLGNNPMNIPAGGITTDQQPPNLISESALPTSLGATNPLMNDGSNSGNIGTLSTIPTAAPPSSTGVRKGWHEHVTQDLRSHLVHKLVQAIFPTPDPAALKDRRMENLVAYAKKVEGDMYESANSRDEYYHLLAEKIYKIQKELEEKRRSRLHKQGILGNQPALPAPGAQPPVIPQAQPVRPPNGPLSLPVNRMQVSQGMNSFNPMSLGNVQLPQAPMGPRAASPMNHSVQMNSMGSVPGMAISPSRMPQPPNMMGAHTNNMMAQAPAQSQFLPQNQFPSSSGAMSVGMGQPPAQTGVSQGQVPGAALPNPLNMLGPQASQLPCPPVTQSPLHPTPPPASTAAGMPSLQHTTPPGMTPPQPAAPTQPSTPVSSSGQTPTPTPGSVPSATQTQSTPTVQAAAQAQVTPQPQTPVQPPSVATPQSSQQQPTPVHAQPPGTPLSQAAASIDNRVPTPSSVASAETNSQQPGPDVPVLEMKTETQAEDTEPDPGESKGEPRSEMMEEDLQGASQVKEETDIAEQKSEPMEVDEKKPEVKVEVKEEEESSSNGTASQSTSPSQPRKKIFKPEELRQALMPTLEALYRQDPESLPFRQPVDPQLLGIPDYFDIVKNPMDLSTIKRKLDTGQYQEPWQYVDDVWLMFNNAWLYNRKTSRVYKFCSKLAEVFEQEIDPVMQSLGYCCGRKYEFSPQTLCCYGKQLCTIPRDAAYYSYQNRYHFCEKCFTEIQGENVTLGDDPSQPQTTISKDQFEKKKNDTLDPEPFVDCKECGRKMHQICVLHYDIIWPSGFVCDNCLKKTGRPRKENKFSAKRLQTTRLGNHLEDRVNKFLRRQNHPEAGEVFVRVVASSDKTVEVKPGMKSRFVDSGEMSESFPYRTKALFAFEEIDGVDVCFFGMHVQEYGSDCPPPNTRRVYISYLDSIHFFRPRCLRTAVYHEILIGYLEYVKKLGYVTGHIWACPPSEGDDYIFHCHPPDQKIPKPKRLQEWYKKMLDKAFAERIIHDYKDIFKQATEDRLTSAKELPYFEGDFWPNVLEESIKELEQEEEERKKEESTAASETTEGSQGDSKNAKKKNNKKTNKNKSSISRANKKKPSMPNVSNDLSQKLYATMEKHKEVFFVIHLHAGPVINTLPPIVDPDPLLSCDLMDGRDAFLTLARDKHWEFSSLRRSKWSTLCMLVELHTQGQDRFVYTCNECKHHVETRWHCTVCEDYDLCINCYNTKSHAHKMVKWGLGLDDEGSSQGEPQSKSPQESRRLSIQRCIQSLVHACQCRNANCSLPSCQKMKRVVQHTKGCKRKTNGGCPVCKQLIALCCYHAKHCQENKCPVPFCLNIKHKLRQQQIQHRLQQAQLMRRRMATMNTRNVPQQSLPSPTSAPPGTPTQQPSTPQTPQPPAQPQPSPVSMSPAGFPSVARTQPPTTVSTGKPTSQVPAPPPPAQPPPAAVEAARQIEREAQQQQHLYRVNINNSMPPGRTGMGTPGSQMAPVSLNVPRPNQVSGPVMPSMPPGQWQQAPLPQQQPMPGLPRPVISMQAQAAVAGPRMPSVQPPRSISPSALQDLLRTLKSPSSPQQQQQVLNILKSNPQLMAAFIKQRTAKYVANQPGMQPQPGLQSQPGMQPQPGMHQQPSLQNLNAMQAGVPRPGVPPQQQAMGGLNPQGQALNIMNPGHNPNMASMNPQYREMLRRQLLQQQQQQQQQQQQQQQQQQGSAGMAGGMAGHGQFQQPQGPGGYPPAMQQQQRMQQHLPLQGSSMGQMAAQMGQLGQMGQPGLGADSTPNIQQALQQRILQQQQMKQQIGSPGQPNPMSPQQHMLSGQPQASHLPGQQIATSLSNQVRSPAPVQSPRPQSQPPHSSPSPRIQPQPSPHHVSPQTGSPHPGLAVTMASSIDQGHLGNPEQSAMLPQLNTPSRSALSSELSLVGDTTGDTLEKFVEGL

[4] = target: Mitogen-activated protein kinase 14 (Homo sapiens, UniProt Q16539); experiment: Binding affinity to wild-type human full length p38-alpha (M1 to S360 residues) expressed in bacterial expression system by Kinomescan method
Mitogen-activated protein kinase 14, sequence (Q16539 whole entry, the tested form may be a part): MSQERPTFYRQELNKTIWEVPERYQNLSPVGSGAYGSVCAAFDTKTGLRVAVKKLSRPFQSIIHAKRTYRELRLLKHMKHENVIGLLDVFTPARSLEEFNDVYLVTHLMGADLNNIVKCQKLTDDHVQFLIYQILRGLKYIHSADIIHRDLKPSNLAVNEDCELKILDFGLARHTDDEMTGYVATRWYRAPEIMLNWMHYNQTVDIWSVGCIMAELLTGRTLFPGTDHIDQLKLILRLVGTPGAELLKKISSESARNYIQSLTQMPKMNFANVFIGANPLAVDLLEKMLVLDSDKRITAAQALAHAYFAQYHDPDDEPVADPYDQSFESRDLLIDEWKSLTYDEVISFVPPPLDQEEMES
Method in brief: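 Kd for p38α from KINOMEscan binding; mean and standard error of two independent trials.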

[5] = target: T1, Bromodomain-containing protein 4; experiment: Inhibition of BRD4 bromodomain 1 (unknown origin) expressed in Escherichia coli Bl21(DE3)-pRARE cells by fluorescence anisotropy
Method in brief: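 BRD4-D1 ligand displacement read by fluorescence anisotropy, reported as IC50; mean and standard deviation of three independent trials; IC50 above 100 μM reported as >100.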

[6] = target: T1, Bromodomain-containing protein 4; experiment: Inhibition of biotinylated histone H4 peptide binding to BRD4 bromodomain 1 (44 to 168 residues) (unknown origin) after 60 mins by Alphascreen method
Homo sapiens [7] = organism: Homo sapiens; experiment: Selectivity index, ratio of Kd for human full length p38-alpha (M1 to S360 residues) expressed in bacterial cells to Kd for human partial length BRD4 bromodomain 1 long isoform (N44 to E168 residues) expressed in bacterial cells; assay type: cell-based
Homo sapiens [8] = organism: Homo sapiens; experiment: Selectivity index, ratio of Kd for human full length p38-alpha (M1 to S360 residues) expressed in bacterial cells to Kd for human partial length BRD4 bromodomain 2 long isoform (K333 to E460 residues) expressed in bacterial cells; assay type: cell-based
[9] = target: T1, Bromodomain-containing protein 4; experiment: Inhibition of BRD4 bromodomain 1 in human MM1S cells assessed as decrease in c-MYC expression after 6 hrs by Western blot analysis; assay type: cell-based
Homo sapiens [10] = organism: Homo sapiens; experiment: Selectivity ratio of compound effect on human full length p38-alpha (M1 to S360 residues) expressed in bacterial cells over compound effect on human partial length BRD4 bromodomain 1 long isoform (N44 to E168 residues) expressed in bacterial cells; assay type: cell-based

Compound | EC50 (MM1.S) | Kd [4] | IC50 [5] | further results
Cc1cc(C)cc(Nc2cccc(-c3c(C)nnn3C3CCN(C(=N)N)CC3)n2)c1 | > 50 µM | > 25 µM | – | Kd [1]: > 100 µM; Kd [2]: 2.1 µM; Kd [3]: 1.2 µM; Kd (CREB-binding protein): 78 µM
Cc1cc(C)cc(Nc2cccc(-c3c(-c4ccc(F)cc4)nnn3C3CCNCC3)n2)c1 | – | 6.5 µM | – | –
Cc1cc(C)cc(Oc2cccc(-c3c(-c4ccc(F)cc4)nnn3C3CCNCC3)n2)c1 | – | 5 µM | – | –
Cc1cc(C)cc(Oc2cncc(-c3c(C)nnn3C3CCN(C(=N)N)CC3)c2)c1 | – | – | > 100 µM | –
Cc1cc(C)cc(Oc2cccc(-c3c(C)nnn3C3CCN(C(=N)N)CC3)n2)c1 | > 50 µM | > 200 µM | – | IC50 [6]: 1.7 µM; Kd [1]: > 100 µM; Kd [2]: 0.94 µM; Ratio (Homo sapiens [7]): > 100; Kd [3]: 1.1 µM; Kd (CREB-binding protein): > 100 µM; Ratio (Homo sapiens [8]): > 100
Cc1cc(C)cc(Nc2cccc(-c3c(C)nnn3C3CCNCC3)n2)c1 | 6.3 µM | – | 3.9 µM | inhibition [9]: Active
Cc1cc(C)cc(Nc2nccc(-c3c(-c4ccc(F)cc4)nnn3C3CCNCC3)n2)c1 | – | 0.0022 µM | – | Selectivity ratio (Homo sapiens [10]): > 10000

Continued, in another order:

EC50 (MM1.S) | Kd [4] | IC50 [5] | Compound | further results
– | – | > 100 µM | Cc1cc(C)cc(Oc2nccc(-c3c(C4CCCC4)nnn3C3CCNCC3)n2)c1 | –
– | – | > 100 µM | Cc1cc(C)cc(Oc2nccc(-c3c(C(C)(C)C)nnn3C3CCNCC3)n2)c1 | –
> 50 µM | – | – | Cc1cc(C)cc(Oc2nccc(-c3c(C)nnn3C3CCN(C(=N)N)CC3)n2)c1 | –
– | – | > 100 µM | CCCc1nnn(C2CCN(C(=N)N)CC2)c1-c1ccnc(Oc2cc(C)cc(C)c2)n1 | –
2.9 µM | – | – | Cc1cc(C)cc(Oc2cccc(-c3c(C)nnn3C3CCNCC3)n2)c1 | –
6.6 µM | – | 11 µM | Cc1cc(C)cc(Oc2nccc(-c3c(C)nnn3C3CCNCC3)n2)c1 | inhibition [9]: Active
– | – | > 100 µM | Cc1cc(C)cc(Oc2nccc(-c3c(C4CCCCC4)nnn3C3CCNCC3)n2)c1 | –
– | 0.12 µM | > 100 µM | Cc1cc(C)cc(Oc2nccc(-c3c(-c4ccc(F)cc4)nnn3C3CCNCC3)n2)c1 | IC50 [6]: 27 µM
– | – | > 100 µM | Cc1cc(C)cc(Oc2nccc(-c3c(C(C)C)nnn3C3CCN(C(=N)N)CC3)n2)c1 | –
